In ChEMBL document CHEMBL1629439, “High-throughput identification of antibacterials against methicillin-resistant Staphylococcus aureus (MRSA) and the transglycosylase” (Bioorg Med Chem, 2010):
Converted amounts (≈) assume the structure as drawn.

Tests used:
Staphylococcus aureus [1] = assay: Antimicrobial activity against Staphylococcus aureus ATCC 29213 after 18 to 24 hrs by alamar blue assay
Escherichia coli = assay: Antimicrobial activity against Escherichia coli ATCC […] after 18 to 24 hrs by alamar blue assay; type: functional; settings: Escherichia coli; read-out: MIC
In short: (§1)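 Broth microdilution per NCCLS in Mueller-Hinton broth, 8-point twofold dilutions, 384-well format. Exponential-phase cells at 5 × 10^5 cells/ml incubated with compound 18–24 h at 37 °C, then 20% Alamar blue added and fluorescence read. MIC90 taken as the lowest concentration preventing at least 90% bacterial growth.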

Staphylococcus aureus [2] = assay: Antimicrobial activity against methicillin-resistant Staphylococcus aureus ATCC 33592 after 18 to 24 hrs by alamar blue assay; type: functional; settings: Staphylococcus aureus, ATCC 33592; read-out: MIC
In short: (§2)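 Broth microdilution per NCCLS standard, Mueller-Hinton broth, 8-point twofold dilutions; exponentially growing cells at 5 10^5 cells/ml with compound, 18–24 h at 37 C; 20% Alamar blue added, fluorescence read; MIC90 taken as lowest concentration preventing at least 90% growth.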

Bacillus subtilis = assay: Antimicrobial activity against Bacillus subtilis ATCC 23857 after 18 to 24 hrs by alamar blue assay; type: functional
In short: as §1

Staphylococcus aureus [3] = assay: Antimicrobial activity against methicillin-resistant Staphylococcus aureus isolate NTUH4722 after 18 to 24 hrs by alamar blue assay; type: functional
In short: as §2

Acinetobacter baumannii = assay: Antimicrobial activity against Acinetobacter baumannii ATCC 49139 after 18 to 24 hrs by alamar blue assay; type: functional; settings: Acinetobacter baumannii, ATCC 49139; read-out: MIC
In short: as §1

Serratia marcescens = assay: Antimicrobial activity against Serratia marcescens ATCC 14756 after 18 to 24 hrs by alamar blue assay; type: functional; settings: Serratia marcescens, ATCC 14756; read-out: MIC
In short: as §1

[4] = system: Stenotrophomonas maltophilia; assay: Antimicrobial activity against Stenotrophomonas maltophilia ATCC 13637 after 18 to 24 hrs by alamar blue assay; type: functional; settings: Stenotrophomonas maltophilia, ATCC 13637; read-out: MIC
In short: as §1

Staphylococcus aureus [5] = assay: Antimicrobial activity against oxacillin- and methicillin-resistant Staphylococcus aureus isolate Sa-OXA-R2 after 18 to 24 hrs by alamar blue assay; type: functional
In short: as §2

Pseudomonas aeruginosa = assay: Antimicrobial activity against Pseudomonas aeruginosa ATCC 25619 after 18 to 24 hrs by alamar blue assay; type: functional; settings: Pseudomonas aeruginosa, ATCC 25619; read-out: MIC
In short: as §1

[6] = system: Mycolicibacterium smegmatis; assay: Antimicrobial activity against Mycobacterium smegmatis BCRC 11565 after 18 to 24 hrs by alamar blue assay; type: functional; settings: Mycolicibacterium smegmatis, BCRC 11565; read-out: MIC
In short: as §1

Structure (SMILES)	MIC (Staphylococcus aureus [1]) [µg/mL]	MIC (Escherichia coli) [µg/mL]	MIC (Staphylococcus aureus [2]) [µg/mL]	MIC (Bacillus subtilis) [µg/mL]	MIC (Staphylococcus aureus [3]) [µg/mL]	MIC (Acinetobacter baumannii) [µg/mL]	MIC (Serratia marcescens) [µg/mL]	MIC [4] [µg/mL]	MIC (Staphylococcus aureus [5]) [µg/mL]	MIC (Pseudomonas aeruginosa) [µg/mL]	MIC [6] [µg/mL]
O=C(Nc1nnc(-c2ccc(Cl)cc2)o1)c1cccc(Cl)c1	0.5 (≈ 1.5 µM)	> 256	0.25 (≈ 0.748 µM)	0.5 (≈ 1.5 µM)	0.125 (≈ 0.374 µM)	> 256	> 256	> 256	0.125 (≈ 0.374 µM)	> 256	0.5 (≈ 1.5 µM)
Cc1c(CC(=O)O)c(=O)oc2c(C)c3occ(-c4ccc(Br)cc4)c3cc12	2 (≈ 4.68 µM)	> 256	2 (≈ 4.68 µM)	> 64	16 (≈ 37.4 µM)	> 256	> 256	> 256	2 (≈ 4.68 µM)	> 256	1 (≈ 2.34 µM)
CCCc1cc(O)nc(N2NC(C)=CC2NC(=O)c2cccs2)n1 (configuration not stated)	1 (≈ 2.89 µM)	> 256	1 (≈ 2.89 µM)	0.25 (≈ 0.724 µM)	1 (≈ 2.89 µM)	> 256	> 256	> 256	1 (≈ 2.89 µM)	> 256	0.25 (≈ 0.724 µM)
O=C(Nc1nnc(-c2ccc(F)cc2)o1)c1cccc(Br)c1	2 (≈ 5.52 µM)	> 256	0.5 (≈ 1.38 µM)	0.5 (≈ 1.38 µM)	1 (≈ 2.76 µM)	> 256	> 256	> 256	1 (≈ 2.76 µM)	> 256	0.5 (≈ 1.38 µM)
O=C(Nc1cc(Cl)c(Cl)c(Cl)c1)c1cc(Br)cc(Br)c1O	≤ 0.03	8 (≈ 16.9 µM)	0.06 (≈ 0.126 µM)	< 0.03	≤ 0.03	16 (≈ 33.7 µM)	16 (≈ 33.7 µM)	16 (≈ 33.7 µM)	≤ 0.03	16 (≈ 33.7 µM)	0.5 (≈ 1.05 µM)
Cc1ccc(NS(=O)(=O)c2ccc3c(c2)NCC(C)C(=O)S3)c(Br)c1 (configuration not stated)	2 (≈ 4.53 µM)	> 256	8 (≈ 18.1 µM)	< 0.03	16 (≈ 36.3 µM)	> 256	> 256	> 256	> 64	> 256	> 64
O=C(Nc1ccc2oc(-c3ccncc3)nc2c1)c1ccc([N+](=O)[O-])o1	2 (≈ 5.71 µM)	256 (≈ 731 µM)	4 (≈ 11.4 µM)	0.06 (≈ 0.171 µM)	2 (≈ 5.71 µM)	12 (≈ 34.3 µM)	32 (≈ 91.4 µM)	32 (≈ 91.4 µM)	> 4	128 (≈ 365 µM)	0.5 (≈ 1.43 µM)
O=C(Nc1cccc(-c2nc3ncccc3o2)c1)c1ccc([N+](=O)[O-])o1	4 (≈ 11.4 µM)	256 (≈ 731 µM)	4 (≈ 11.4 µM)	0.06 (≈ 0.171 µM)	2 (≈ 5.71 µM)	12 (≈ 34.3 µM)	32 (≈ 91.4 µM)	32 (≈ 91.4 µM)	2 (≈ 5.71 µM)	128 (≈ 365 µM)	0.5 (≈ 1.43 µM)
Cc1c(CC(=O)NCCC(=O)O)c(=O)oc2c(C)c3occ(-c4ccc(Cl)cc4)c3cc12	2.5 (≈ 5.51 µM)	> 256	1.25 (≈ 2.75 µM)	> 64	2.5 (≈ 5.51 µM)	> 256	> 256	> 256	2.5 (≈ 5.51 µM)	> 256	1 (≈ 2.2 µM)
CC1=CC(NC(=O)C(C)Oc2ccccc2)N(c2nc(C)c(C)c(O)n2)N1 (configuration not stated)	1 (≈ 2.71 µM)	> 256	0.25 (≈ 0.677 µM)	0.25 (≈ 0.677 µM)	1 (≈ 2.71 µM)	> 256	> 256	> 256	1 (≈ 2.71 µM)	> 256	0.25 (≈ 0.677 µM)
O=C(Nc1cc(Cl)ccc1Cl)c1cc(Cl)cc(Cl)c1O	1 (≈ 2.85 µM)	8 (≈ 22.8 µM)	0.5 (≈ 1.42 µM)	< 0.03	0.5 (≈ 1.42 µM)	16 (≈ 45.6 µM)	16 (≈ 45.6 µM)	16 (≈ 45.6 µM)	2 (≈ 5.7 µM)	16 (≈ 45.6 µM)	0.5 (≈ 1.42 µM)
NC(=O)c1oc2ccccc2c1NC(=O)c1ccc([N+](=O)[O-])o1	2 (≈ 6.34 µM)	256 (≈ 812 µM)	0.5 (≈ 1.59 µM)	0.06 (≈ 0.19 µM)	0.5 (≈ 1.59 µM)	12 (≈ 38.1 µM)	32 (≈ 102 µM)	32 (≈ 102 µM)	2 (≈ 6.34 µM)	128 (≈ 406 µM)	0.5 (≈ 1.59 µM)
